High-throughput results deposited in PubChem BioAssay by The Scripps Research Institute Molecular Screening Center.
M5 PAM: human M5 muscarinic receptor positive allosteric modulators, primary screen, CHO-K1 cells, Fluo-8 calcium fluorescence; Muscarinic acetylcholine receptor M5 (Homo sapiens), P08912; CHO-K1 hM5, ACh EC20 PAM; 0% = ACh EC20, 100% = ACh EC100; activation, % at 3 µM; AID 624038, 2012; actives 0.3% (n = 360,000);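 active = activation above the run cutoff, the mean activation of all test compounds plus 3 SD, cut at about 18% in these data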
Target sequence (P08912 whole entry, looked up): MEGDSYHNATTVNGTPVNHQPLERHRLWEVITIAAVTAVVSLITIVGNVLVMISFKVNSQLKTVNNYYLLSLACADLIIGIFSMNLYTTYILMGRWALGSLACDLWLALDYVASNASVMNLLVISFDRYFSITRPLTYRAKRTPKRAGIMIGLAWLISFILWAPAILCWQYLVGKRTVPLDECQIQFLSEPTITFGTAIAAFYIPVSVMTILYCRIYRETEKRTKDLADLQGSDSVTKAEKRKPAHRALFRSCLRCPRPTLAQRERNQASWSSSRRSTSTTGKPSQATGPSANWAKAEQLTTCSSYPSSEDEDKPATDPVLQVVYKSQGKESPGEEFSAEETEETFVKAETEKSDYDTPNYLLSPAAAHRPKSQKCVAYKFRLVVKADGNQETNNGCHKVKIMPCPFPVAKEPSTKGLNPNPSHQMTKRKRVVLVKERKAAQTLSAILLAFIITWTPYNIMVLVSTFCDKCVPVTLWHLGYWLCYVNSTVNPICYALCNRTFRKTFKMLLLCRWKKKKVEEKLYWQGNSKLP
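system = human M5 receptor in CHO-K1 cells | compound = one concentration, 3 µM final (nominal) | schedule = Post-acetylcholine fluorescence recording 140 s | signal = Fluo-8 calcium dye fluorescence, kinetic read | benchmarks = low control EC20 acetylcholine (0%), high control EC100 acetylcholine (100%) | repeats = singlicate, one well per test compound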
CHRM5 antagonist: human M5 muscarinic receptor antagonists, primary screen, CHO cells, Fluo-8 calcium fluorescence; Muscarinic acetylcholine receptor M5 (Homo sapiens), P08912; CHO-hM5 cells, ACh EC80; inhibition, % at 3 µM; actives 0.59% (n = 360,000); AID 624040, 2012;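 active = inhibition above a per-plate cutoff, the mean of that plate's test compounds plus 3 SD, cut at about 27% in these data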;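 note: 0% = acetylcholine EC80 with DMSO and 100% = DMSO without agonist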
M4 antag: human M4 muscarinic receptor antagonists, primary screen, CHO cells, Fluo-8 calcium fluorescence; Muscarinic acetylcholine receptor M4 (Homo sapiens), P08173; CHO-hM4 cells, ACh EC80; inhibition, % at 3 µM; actives 0.73% (n = 360,000); AID 624125, 2012;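 active = inhibition above its plate's cutoff, the mean inhibition of sample wells plus 3 SD, cut at about 27% in these data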;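 note: 0% = acetylcholine EC80 with DMSO and 100% = DMSO without agonist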
CHRM5 agonist: human M5 muscarinic receptor agonists, primary screen, CHO-K1 cells, Fluo-8 calcium fluorescence; Muscarinic acetylcholine receptor M5 (Homo sapiens), P08912; CHO-K1 hM5 cells; 0% DMSO wells, 100% maximal acetylcholine response; activation, % at 3 µM; actives 0.19% (n = 360,000);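 active = activation above the run's mean over test compounds plus 3 SD, cut at about 23% in these data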;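 note: signal is peak over basal fluorescence ratio across the kinetic read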
CHRM4 PAM: human M4 muscarinic receptor positive allosteric modulators, primary screen, CHO-K1 cells, Fluo-8 calcium fluorescence | Muscarinic acetylcholine receptor M4 (Homo sapiens), P08173 | CHO-K1 hM4/Gqi5, ACh EC20; 0% = ACh EC20, 100% = maximal ACh | activation, % at 3 µM | actives 0.4% (n = 360,000);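 active = activation above its plate's cutoff, the mean activation of sample wells plus 3 SD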
M4 ag: human M4 muscarinic receptor agonists, primary screen, CHO-K1 cells, Fluo-8 calcium fluorescence; actives 0.14% (n = 360,000); activation, % at 3 µM; Muscarinic acetylcholine receptor M4 (Homo sapiens), P08173; CHO-K1 hM4/Gqi5; vehicle 0%, full acetylcholine response 100%;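 active = activation above the run mean over all test wells plus 3 SD, cut at about 32% in these data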;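 note: peak over basal fluorescence ratio per well then scaled between controls; 0% = DMSO wells and 100% = acetylcholine at EC100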
Starred values were filed as active, the others as inactive; + = active, no number. Compounds with a hit are over-represented: about 1.8% of the library has one in this group of screens.

SMILES | M5 PAM | CHRM5 antagonist | M4 antag | CHRM5 agonist | CHRM4 PAM | M4 ag
C=CCn1c2c(c(=O)[nH]c1=S)CN(C(C)c1ccccc1)CN2 (stereo not given) | 1.2 | 4.2 | 1.1 | -2.9 | -0.8 | 1.4
OCCC1CN(Cc2ccncc2)CCN1C1CCCC1 (stereo not given) | -3.1 | 1.9 | -2.4 | -3.7 | -5.3 | 0.2
O=C(NCc1ccccc1)c1ccc(C2SCC(=O)N2Cc2ccccc2)cc1 (stereo not given) | -23.3 | 0.7 | 33.6* | -5.2 | -19.1 | 7.0
CSCCC(NS(=O)(=O)c1ccccc1F)C(=O)NCCCn1nc(C)cc1C (stereo not given) | -0.6 | 5.0 | -1.2 | -0.5 | 3.0 | 1.2
COc1cc([N+](=O)[O-])ccc1NC(=O)Nc1ccc2c(c1)OCCO2 | 22.0* | 11.3 | 1.2 | 4.3 | -4.6 | 0.3
CCN(CC(=O)Nc1ccccc1OC)C(=O)c1ccc(N(C)S(=O)(=O)c2ccc(C)cc2)cc1 | -29.6 | 97.8* | -6.7 | -7.9 | -4.3 | 18.8
CCN(CC)CCNC(=O)Cn1nc(-c2ccccc2)c2ccccc2c1=O | -4.2 | 7.9 | -0.7 | -10.0 | -2.5 | -0.3
COc1ccc(CCNC(=O)CS(=O)(=O)c2cn(CC(=O)N(C(C)C)C(C)C)c3ccccc23)cc1OC | 0.8 | 4.0 | 2.2 | -3.0 | -2.5 | 0.6
CCOC(=O)N1CCN(C(=O)c2cc(C)no2)CC1 | 2.5 | -0.2 | -9.1 | 2.2 | 7.3 | 1.2
CCOC(=O)CNC1CC(=O)N(c2ccc(Br)cc2)C1=O (stereo not given) | 21.2* | -5.6 | 1.0 | 4.8 | 5.8 | 0.4
COc1cc2c(c(OC)c1OC)CC(=O)N(C)CC2 | -8.6 | -3.5 | 33.3* | -6.5 | -31.4 | 1.1
CC(=O)c1ccc(N2CCN(c3ccccc3O)CC2)c([N+](=O)[O-])c1 | -16.1 | 30.7* | 11.5 | 8.0 | -17.3 | 30.7
Clc1cccc(CNc2ccn3nc(-c4ccccc4)cc3n2)c1 | 10.8 | -6.3 | -3.7 | 0.9 | 16.1* | 4.7
CC1=CC(C)(C)NC(=S)N1c1cccc2cc(S(=O)(=O)O)ccc12 | -14.2 | 27.3* | 7.2 | -0.2 | -9.5 | 15.0
CCn1c(SCC(=O)Nc2ccccc2)nc2c1c(=O)n(C)c(=O)n2C | 18.3* | 1.4 | 6.9 | 2.2 | -3.8 | 1.6
CC(C)CC(NC(=O)c1ccccc1NC(=O)c1ccccc1)C(=O)O (stereo not given) | 10.7 | -4.5 | -10.8 | 0.5 | 19.3 | 0.6
CNC(=O)CC1C(=O)N(C)C(=S)N1NC(=O)c1ccccc1 (stereo not given) | 0.8 | 9.5 | 0.8 | 5.1 | -5.1 | 3.1
Cc1ccc(OCCCCNC(C)(C)C)c([N+](=O)[O-])c1 | -10.4 | 27.1* | -2.6 | -5.2 | 13.1 | 3.1
CCN1/C(=C/C=C/c2oc3ccc(-c4ccccc4)cc3[n+]2CC)Oc2ccc(-c3ccccc3)cc21 | -33.9 | 101.7* | 98.8* | + | -3.3 | +
O=c1c2cccnc2n(-c2ccccc2)n1Cc1ccc(Cl)cc1 | -2.6 | 3.0 | -1.7 | -1.9 | 22.1* | 0.3
Cc1ccc(S(=O)(=O)N(C)C[C@@H]2Oc3ccc(NS(C)(=O)=O)cc3CC(=O)N([C@H](C)CO)C[C@@H]2C)cc1 | -2.2 | 12.2 | -0.5 | -2.2 | -5.0 | 0.1
CC1(C(=O)NS(=O)(=O)c2ccccc2Cl)CCN1C(=O)CCc1cccs1 (stereo not given) | 0.9 | -2.7 | -13.2 | 0.9 | 9.3 | 0.1
CCC(C)Sc1cc(-c2nc3cc(C)ccn3c2NC2CCCCC2)ccc1OC (stereo not given) | -12.4 | 18.6 | 9.6 | -4.5 | -9.7 | 6.7
CC1CCN(S(=O)(=O)c2ccc(C(=O)Nc3nnc(-c4ccco4)o3)cc2)CC1 | 29.0* | -34.8 | 2.5 | 1.3 | 5.7 | -0.2
CC1(C)NC(=O)N(CC(O)COc2ccccc2C(=O)Nc2ccccc2)C1=O (stereo not given) | -13.8 | 12.3 | 1.9 | 0.9 | -2.5 | 11.2
SMILES | M5 PAM | CHRM5 antagonist | M4 antag | CHRM5 agonist | CHRM4 PAM | M4 ag
O=C1c2ccccc2NC(c2ccccc2O)N1c1ccc(F)cc1 (stereo not given) | -6.2 | 4.0 | -3.9 | -5.6 | -3.9 | 0.6
O=[N+]([O-])c1c(Nc2ccccc2O)cc(Cl)c2nonc12 | 8.4 | 21.2 | 32.9* | -10.7 | -2.6 | -1.5
Cc1nc(N)sc1C(=O)N/N=C/c1ccc([N+](=O)[O-])cc1 | 0.1 | 11.7 | -6.8 | -1.0 | -4.9 | 0.9
CSc1nc(N)nc(SCC(=O)c2ccccc2)c1C#N | -10.2 | -7.9 | -5.4 | 5.2 | -3.1 | 8.6
CCO/C(C)=N/Oc1cnc2ccccc2c1 | 4.8 | -6.1 | 3.6 | -1.4 | -4.2 | -0.7
NCCCCCc1nnc(SCc2ccc(Cl)cc2Cl)o1 | -19.4 | 43.2* | 50.4* | -6.5 | -23.4 | 8.6
CC(C)CCN1CCN(Cc2cccc(-n3cccn3)c2)CC1CCO (stereo not given) | -0.9 | 4.4 | 1.9 | -8.1 | -25.1 | -0.1
CCOc1ccc(-n2c(=S)sc3c(=O)[nH]c(SCC(=O)NC4CCCCC4)nc32)cc1 | 1.8 | -5.7 | -5.1 | 1.0 | 2.2 | 0.0
COc1cc(CN2C[C@@H](CO)O[C@@H](n3cnc4c(NCc5ccco5)ncnc43)C2)cc(OC)c1OC | -3.6 | -0.3 | -2.6 | 1.3 | -2.4 | 5.7
CN1CCC(=C(c2ccccc2)c2ccc(Br)cc2)CC1 | -34.5 | 29.5* | 12.4 | -14.9 | -46.5 | 11.8
COc1ccc(C(CNC(=O)c2cccc(NS(=O)(=O)c3ccccc3)c2)N(C)C)cc1 (stereo not given) | -7.1 | 13.7 | 30.6* | -8.2 | -13.9 | 1.9
CSc1cccc(NC(=O)Nc2ccc(Cl)cc2)c1 | -15.3 | 31.0* | 9.3 | 7.7 | -8.9 | 9.3
CC(C)CNc1nc(N)c([N+](=O)[O-])c(NCC2CCCO2)n1 (stereo not given) | 10.7 | -6.3 | 0.9 | -1.0 | 35.4* | 1.5
Cc1cccc(NC2=C(C#N)C(=O)NC3(CCCC3)S2)c1 | 1.5 | -9.1 | -26.3 | 1.4 | 14.6* | 0.5
N/C(Cc1nc(-c2ccc(Br)cc2)cs1)=N\O | 1.5 | 6.3 | -14.3 | -0.4 | 2.6 | 2.8
